An excerpt weighted towards active compounds, which were near 4.1% of everything screened.
KCC2 mod: KCC2 cotransporter modulators, thallium flux, primary screen, cell-based, HEK293 KCC2, FluoZin-2 fluorescence, MLSMR; B-score of Tl+ flux slope (higher = more flux/activation; lower = inhibition) at 10 µM; Solute carrier family 12 member 5 (Homo sapiens), Q9H2X9; KCC2 cells, thallium flux FluoZin-2 fluorescence; 2.2% of 190,000 active;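 active = thallium flux slope and its plate-corrected score both differing from the plate sample mean at a set confidence after two filtering rounds, in either direction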;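 note: slope of fluorescence scaled to starting intensity during 10 to 20 s after thallium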
KCNK3 inh: human KCNK3 channel inhibitors, primary screen, CHO cells, FluxOR thallium flux, B-score; Potassium channel subfamily K member 3 (Homo sapiens), O14649; AID 602410, 2012; FluxOR fluorescence; stronger effect = lower value; 0.84% of 340,000 active; B-score at 10 µM;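 active = B-score under library mean minus 4 SD, starting fluorescence ratio at most library mean plus 5 SD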;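 note: more negative B-score means stronger inhibition of thallium flux through KCNK3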
KCNK9 inh: KCNK9 potassium channel inhibitors, primary screen, HEK293 cells, thallium flux; FluxOR thallium flux fluorescence; stronger effect = lower value; AID 488922, 2010; 1.2% of 310,000 active; B-score at 10 µM; Potassium channel subfamily K member 9 (Homo sapiens), Q9NPC2;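 active = ratio B-score over 3 SD below the library mean, with starting fluorescence within 5 SD of its mean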;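 note: negative B-score means less thallium flux so channel inhibition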
KCNQ1 act: potentiators or activators of KCNQ1 channel, primary screen, cell-based, thallium flux, high-throughput. Potassium voltage-gated channel subfamily KQT member 1 (Homo sapiens), P51787. CHO-K1 KCNQ1, thallium flux FluxOR fluorescence; stronger effect = higher value. B-score at 10 µM. 0.35% of 310,000 active. AID 2648, 2010;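 active = fluorescence ratio B-score, a plate-corrected score, at least three library SD, with initial intensity B-score within 5 SD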
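Assay system: CHO-K1 cells stably expressing KCNQ1. Medium: assay buffer for compound exposure, DMSO matched across wells. Timing: 37 °C overnight plating, 90-min dark dye load, 20-min compound pretreatment. Signal: kinetic FluxOR fluorescence, 10 s baseline plus 110 s post-stimulus.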
hERG protect: hERG rescue from dofetilide block, primary screen, cell-based, CHO-hERG, FluxOR thallium flux, dofetilide IC70; 0.51% of 310,000 active; Voltage-gated inwardly rectifying potassium channel KCNH2 (Homo sapiens), Q12809; activation (rescue from dofetilide block), less the hit threshold, % at 10 µM; dofetilide IC70 present;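 active = activation above the mean of controls blocked by dofetilide plus 5 SD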;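 note: thallium influx through hERG after potassium depolarization seen as dye fluorescence rise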
KCNQ1 inh: inhibitors of human KCNQ1 channel, primary screen, cell-based, thallium flux, high-throughput; Potassium voltage-gated channel subfamily KQT member 1 (Homo sapiens), P51787; CHO-K1 KCNQ1, FluxOR thallium flux fluorescence; stronger effect = higher value; B-score at 10 µM; 1.3% of 310,000 active; AID 2642, 2010;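 active = compounds whose thallium flux B-score, printed positive for inhibition, exceeds three library SD while starting fluorescence stays within three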;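 note: channel opened by potassium depolarization with thallium stimulus after 20 min compound exposure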
KCNQ1 inh valid: KCNQ1 potassium channel inhibitors, confirmation, cell-based, Tl flux, duplicate; shares compounds with KCNQ1 inh; KCNQ1 cell line, FluxOR thallium flux fluorescence; inhibition, % at 10 µM; 93% of 1,600 active; AID 588353, 2011;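 active = primary screen active, with duplicate mean exceeding buffer control mean plus 3 SD of buffer wells, cut at about 28% in these data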
CHO Tl flux: thallium flux effects in parental CHO cells, counter-screen for KCNQ1 inhibitor project, cell-based, Tl flux | shares compounds with KCNQ1 inh | parental CHO-K1, FluxOR thallium flux fluorescence ratio; stronger effect = lower value; zero means no signal rise above baseline | fluorescence ratio (Tl flux) at 10 µM | 21% of 1,600 active;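 active = mean of duplicate thallium-flux fluorescence ratios in parental host cells more than 5 SD below the buffer control mean, cut at about 0.38 in these data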;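 note: ratio is peak minus minimum fluorescence divided by baseline fluorescence; actives read low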
KCNQ2 spec: KCNQ2 channel inhibition, selectivity assay for KCNQ1 inhibitor project, cell-based; shares compounds with KCNQ1 inh; KCNQ2 cells, FluxOR thallium flux fluorescence; inhibition, % at 10 µM; 71% of 1,600 active;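 active = mean percent inhibition of the KCNQ2 thallium signal more than 5 SD above the buffer-only control wells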;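 note: KCNQ2 expressed in CHO cells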
KCNQ1-KCNE1 inh: KCNQ1/KCNE1 channel inhibition, selectivity assay for KCNQ1 inhibitor project, CHO-K1 cells, thallium flux, FluxOR; shares compounds with KCNQ1 inh; FluxOR thallium flux fluorescence; inhibition, % at 10 µM; 77% of 1,600 active;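 active = mean percent inhibition of duplicate wells above the buffer-only control mean plus 3 SD of those controls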
KCNK9 block conf: KCNK9 potassium channel inhibitors, confirmation, HEK293 cells, thallium flux, duplicate; FluxOR thallium flux fluorescence; AID 492992, 2010; shares compounds with KCNK9 inh; 43% of 4,900 active; inhibition, % at 10 µM;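 active = thallium signal inhibited by more than 5 SD of the compound-free buffer control wells, on both duplicate plates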
Kir2-1 spec: mouse Kir2.1 channel inhibition, confirmation, selectivity assay for KCNK9 modulator project, cell-based, HEK293, thallium flux; shares compounds with KCNK9 inh; Kir2.1 cells, FluxOR thallium flux fluorescence; inhibition, % at 10 µM; 4% of 4,900 active; AID 492993, 2010;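 active = thallium signal drop more than 5 SD beyond the mean of the no-compound control wells, seen in both duplicate plates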;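 note: signal is fluorescence rise after thallium addition divided by baseline fluorescence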
KCNK9 uninduced: thallium flux in non-induced HEK293 cells, confirmation, counter-screen for KCNK9 inhibitor project, cell-based, second counter screen, non-induced KCNK9-HEK293. FluxOR thallium flux. 40% of 4,900 active. shares compounds with KCNK9 inh. inhibition, % at 10 µM;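 active = thallium signal drop beyond 5 SD of the untreated control mean, on both duplicate plates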
Numbers stand for hits; - = inactive; . = not tested or not shown; + = active, no number.

SMILES	KCC2 mod	KCNK3 inh	KCNK9 inh	KCNQ1 act	hERG protect	KCNQ1 inh	KCNQ1 inh valid	CHO Tl flux	KCNQ2 spec	KCNQ1-KCNE1 inh	KCNK9 block conf	Kir2-1 spec	KCNK9 uninduced
Cc1ccc(Cl)cc1NC(=O)CC(O)(C(F)(F)F)C(F)(F)F	-	-	-19	-	-	8	90	-	-	83%	-	29%	28%
CSc1nc(N)c2c(n1)N(C)C=NS2(=O)=O	.	-	.	.	.	.	.	.	.	.	.	.	.
Clc1ccc(Oc2nc(N3CCOCC3)nc(N3CCOCC3)n2)c(C2CCCCC2)c1	-	-	-	-	-	6	98	0.37	105%	91%	-	-	-
O=C1c2ccccc2OC2(C=Cc3ccccc3O2)N1Cc1ccccc1 (configuration not stated)	-	-	-14	-	-	7	116	0.38	109%	158%	46%	-	34%
Cc1cc(C(=O)COC(=O)c2ccc3c(c2)OCO3)c(C)n1Cc1cccs1	-	-	-	-	-	-	.	.	.	.	-	-	-
Cc1cc(Cl)ccc1OC(C)C(=O)Nc1ccccc1N1CCOCC1 (configuration not stated)	-	-	-9.3	-	-	6	88	0.32	101%	140%	38%	44%	46%
CCC(CC)NC(=O)Nc1ccc(F)c(Cl)c1	-	-	-8.6	-	-	9	44	-	-	62%	44%	-	-
CC(C)Oc1cccc(C(=O)C2CCCN(C(=O)c3ccsc3)C2)c1 (configuration not stated)	-	-	-	-	-	-	.	.	.	.	-	-	-
Cn1c(CNC(=O)CNC(=O)Cc2ccc(Cl)cc2)cc(=O)n(C)c1=O	.	-	-	-	-	-	.	.	.	.	.	.	.
